In the library only some 2.9% were active in any assay of this set; here they are far more common.
SENP6 inh – SENP6 protease inhibitors, primary screen, biochemical, luminescence, uHTS; AID 2599, 2010; 1.8% of 330,000 active; Recombinant SENP6 catalytic domain, aminoluciferin luminescence; Sentrin-specific protease 6 (Homo sapiens), Q9GZR1; inhibition, % at 10 µM;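 active means inhibition above about 50% at the single tested dose, limit read from the data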;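 further: plate controls were DMSO wells with enzyme for no effect and DMSO wells lacking enzyme for full effect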
Apaf1 inhib – inhibitors of human Apaf-1 apoptosome, primary screen, biochemical, DEVD-Rh110 fluorescence, uHTS; Apoptotic protease-activating factor 1 (Homo sapiens), O14727; reconstituted apoptosome caspase-3 activity; inhibition, % at 20 µM; 0.71% of 330,000 active; AID 489030, 2010; active means inhibition of at least 40% at 20 µM;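 further: plate controls were DMSO wells for no effect and DEVD-CHO caspase inhibitor wells for full effect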
Target sequence (O14727 whole entry, looked up): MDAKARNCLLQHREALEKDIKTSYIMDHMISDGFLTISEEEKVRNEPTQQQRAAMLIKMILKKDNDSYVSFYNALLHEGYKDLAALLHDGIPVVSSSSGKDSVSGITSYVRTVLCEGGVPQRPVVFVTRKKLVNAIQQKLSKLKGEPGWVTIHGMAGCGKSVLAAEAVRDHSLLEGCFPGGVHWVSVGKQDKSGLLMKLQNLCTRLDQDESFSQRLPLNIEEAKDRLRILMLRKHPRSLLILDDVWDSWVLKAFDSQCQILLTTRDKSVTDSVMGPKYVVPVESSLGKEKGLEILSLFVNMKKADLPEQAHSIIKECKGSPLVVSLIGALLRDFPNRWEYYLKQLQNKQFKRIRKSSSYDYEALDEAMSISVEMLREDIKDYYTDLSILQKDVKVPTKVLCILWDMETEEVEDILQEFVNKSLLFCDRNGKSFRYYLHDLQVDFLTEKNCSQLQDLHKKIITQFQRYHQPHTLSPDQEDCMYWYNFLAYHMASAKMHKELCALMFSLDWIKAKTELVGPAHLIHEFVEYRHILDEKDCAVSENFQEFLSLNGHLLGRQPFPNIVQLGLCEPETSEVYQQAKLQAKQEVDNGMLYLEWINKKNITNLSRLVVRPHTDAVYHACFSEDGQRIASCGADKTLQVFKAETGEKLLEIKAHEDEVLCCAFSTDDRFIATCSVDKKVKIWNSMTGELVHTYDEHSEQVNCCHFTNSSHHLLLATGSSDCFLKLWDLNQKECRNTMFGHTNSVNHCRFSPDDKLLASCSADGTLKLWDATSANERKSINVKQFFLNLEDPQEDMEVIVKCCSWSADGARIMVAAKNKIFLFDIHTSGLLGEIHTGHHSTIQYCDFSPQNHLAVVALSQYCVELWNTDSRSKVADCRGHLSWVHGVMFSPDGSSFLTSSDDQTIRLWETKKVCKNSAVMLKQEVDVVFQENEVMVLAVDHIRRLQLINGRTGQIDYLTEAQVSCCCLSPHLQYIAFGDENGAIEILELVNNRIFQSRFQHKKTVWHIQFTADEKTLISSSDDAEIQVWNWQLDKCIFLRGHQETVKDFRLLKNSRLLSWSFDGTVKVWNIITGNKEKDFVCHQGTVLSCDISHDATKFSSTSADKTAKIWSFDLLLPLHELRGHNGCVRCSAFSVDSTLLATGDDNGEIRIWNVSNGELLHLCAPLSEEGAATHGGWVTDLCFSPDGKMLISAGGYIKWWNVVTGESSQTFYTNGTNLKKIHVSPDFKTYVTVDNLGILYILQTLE
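Material: reconstituted apoptosome with Apaf-1, cytochrome c, caspase-9, procaspase-3, dATP / Buffer or medium: pH 7.5 Hepes buffer with CHAPS, BSA, DTT / Also added: cytochrome c with DEVD-Rh110 / Schedule: compound with Apaf-1, dATP, procaspase-3 30 min, then 50 min reaction, room temperature / Technique: rhodamine 110 fluorescence at Ex 480/Em 540 nm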
SENP1 inh – human SENP1 catalytic domain inhibitors, primary screen, biochemical, FRET, uHTS. inhibition, % at 10 µM. recombinant SENP1 catalytic domain, CyPet-SUMO1-YPet FRET cleavage. Sentrin-specific protease 1 (Homo sapiens), Q9P0U3. 0.21% of 360,000 active;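 active means inhibition at least 30% at 10 µM, raw YFP signal under a set limit, fluorescence ratio 0.5 to 1.5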;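 further: 0% = enzyme with DMSO and 100% = no enzyme wells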
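material = recombinant human SENP1 catalytic domain, His6-tagged | quantity = 20 pM enzyme | reagent = 25 nM SUMO1 FRET substrate | compound dosing = 10 µM single point, 0.5% DMSO | timing = 50 min enzyme reaction, room temperature, light-protected | detection = FRET, CFP and YFP emission | control set = no-enzyme low, enzyme-DMSO high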
SENP8 block-1 – SENP8 protease inhibitors, primary screen, biochemical, luminescence | Sentrin-specific protease 8 (Homo sapiens), Q96LD8 | purified SENP8, Z-RLRGG-aminoluciferin cleavage | inhibition, % at 10 µM | 1.2% of 330,000 active | AID 2540, 2010; in the data active means inhibition above about 50%
SENP8 block-2 – human SENP8 protease inhibitors, primary screen, biochemical, fluorescence, Nedd8 protein substrate, uHTS | inhibition, % at 20 µM | recombinant SENP8 | 0.64% of 360,000 active | AID 602440, 2012; in the data active means inhibition mostly above about 40%, no sharp cut-off; inactive means mostly below about 27%
SENP7 inh – SENP7 protease inhibitors, primary screen, biochemical, luminescence, uHTS | Sentrin-specific protease 7 (Homo sapiens), Q9BQF6 | recombinant SENP7, Z-RLRGG-aminoluciferin luminescence, 40 min | inhibition, % at 5 µM | 1.5% of 330,000 active | AID 434973, 2010;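 active means inhibition above about 50% at the single test dose, limit read from the data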;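 further: plate controls were DMSO with enzyme for no effect and no enzyme buffer wells for full effect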
SENP8 conf – SENP8 protease inhibitors, retest, confirmation, biochemical, luminescence, single concentration; shares compounds with SENP7 inh; Recombinant SENP8, Z-RLRGG-aminoluciferin luminescence, 60 min; inhibition, % at 12.5 µM; 40% of 6,200 active; AID 488912, 2010;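 active means mean inhibition across replicates above about 50%, limit read from the data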
SENP6 confirm – SENP6 protease inhibitors, confirmation, biochemical, luminescence, single concentration | shares compounds with SENP7 inh | recombinant SENP6, Z-RLRGG-aminoluciferin luminescence | inhibition, % at 12.5 µM | 58% of 6,200 active | AID 488915, 2010
SENP7 confirm – SENP7 protease inhibitors, retest, confirmation, biochemical, luminescence, single concentration; shares compounds with SENP7 inh; recombinant SENP7, Z-RLRGG-aminoluciferin luminescence, 40 min; inhibition, % at 12.5 µM; 69% of 6,200 active; AID 488917, 2010
Casp3 select – caspase-3 protease inhibitors, confirmation, selectivity assay for SENP inhibitor project, biochemical, single concentration | shares compounds with SENP7 inh | purified caspase-3, Z-DEVD-aminoluciferin luminescence, 60 min | inhibition, % at 12.5 µM | 60% of 6,200 active | AID 488918, 2010;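 active means mean inhibition above about 50%, limit read from the data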;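 further: plate controls were enzyme with DMSO for no effect and wells without caspase-3 for full effect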
SENP luc ctr – counter-screen for SENP inhibitors: luminescence interference; shares compounds with SENP7 inh; Pre-incubated SENP8/Z-RLRGG-aminoluciferin, luciferase luminescence interference; 39% of 6,200 active; inhibition, % at 12.5 µM; AID 488919;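 active means mean inhibition above about 50% when retested at one dose, limit read from the data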;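 further: plate controls were DMSO wells with completed reaction for no effect and substrate without enzyme for full effect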
Starred values were filed as active, the others as inactive; i = inactive; nt = no result given.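 How the source made its calls, unless noted: active means mean inhibition above about 50% in the one-dose retest (limit read from the data); inactive means the rest.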

SMILES | SENP6 inh | Apaf1 inhib | SENP1 inh | SENP8 block-1 | SENP8 block-2 | SENP7 inh | SENP8 conf | SENP6 confirm | SENP7 confirm | Casp3 select | SENP luc ctr
c1ccc(Nc2nc(-c3ccccn3)cs2)cc1 | -3 | 11 | 7 | 38 | -16 | 60* | 60* | 61* | 88* | 54* | 76*
COC(=O)C[C@H]1CC[C@@H](NC(=O)C2CC2)[C@@H](CO)O1 | nt | nt | 3 | nt | 19 | nt | nt | nt | nt | nt | nt
COc1ccccc1NC(=O)Nc1ccc(-n2ccc(C(F)(F)F)n2)cc1 | 80* | 7 | 0 | 73* | 14 | 82* | 76* | 82* | 93* | 44 | 69*
COc1ccc2c(-c3cc4ccc(OCc5ccc(F)cc5)cc4oc3=O)cc(=O)oc2c1 | nt | nt | -5 | nt | -424 | nt | nt | nt | nt | nt | nt
C[C@@H]1COc2cc(N3CC[C@H](O)C3)ccc2S(=O)(=O)N1 | nt | nt | -1 | nt | 6 | nt | nt | nt | nt | nt | nt
COc1cccc(NC(=O)Nc2cccnc2)c1 | -8 | -4 | 1 | -10 | -2 | 7 | nt | nt | nt | nt | nt
O=C1NC[C@H](CCCCN2C[C@H](Cc3ccc(O)cc3)N(CCC3CCCCC3)C(=O)C2=O)N(CCc2ccc(O)cc2)C1=O | nt | nt | 0 | nt | 12 | nt | nt | nt | nt | nt | nt
COc1cc(SC#N)ccc1N=Cc1c(C)[nH]n(-c2ccc(C)c(C)c2)c1=O | 5 | -2 | 65 | 3 | 26 | 2 | nt | nt | nt | nt | nt
O=C(Nc1ccccc1)c1ccc(CN2CCc3ccccc3C2)cc1 | -5 | 7 | 1 | 2 | 8 | 2 | nt | nt | nt | nt | nt
C/C(=N\Nc1nncc2ccccc12)c1ccc(O)cc1 | 67* | 8 | 1 | 4 | 30 | 36 | 0 | -9 | 40 | 44 | 12
O=C(c1ccc(Br)cc1)c1cc2ccc(O)cc2oc1=O | 90* | 5 | -22 | 92* | -112 | 51* | 92* | 95* | 101* | 96* | 95*
CCN(CC)C(=O)COc1ccc(-c2ccccc2)cc1 | 70* | 7 | 1 | 46 | 22 | 60* | 55* | 55* | 82* | 73* | 66*
COC(=O)CCC(=O)OC1(C)C(=O)C2=CN(Cc3ccc(OC)cc3)C(c3ccc(OC)cc3)=CC2=C(Br)C1=O (centres undefined) | 17 | 30 | -44 | 8 | -167 | -3 | nt | nt | nt | nt | nt
NS(=O)(=O)c1ccc(CNC(=O)c2ccc(C(=O)c3ccccc3)cc2)cc1 | -16 | 3 | 1 | -20 | 6 | -14 | nt | nt | nt | nt | nt
COc1ccc(C)cc1NC(=O)CN1CCN(S(=O)(=O)c2ccc3ccccc3c2)CC1 | 10 | 12 | 0 | 8 | 9 | -2 | nt | nt | nt | nt | nt
CC(=O)Nc1ccc(/C=C/c2noc(-c3ccccc3O)n2)cc1 | -36 | 15 | -6 | -7 | -237 | 59* | 4 | 2 | 1 | 0 | 2
COCn1c(-c2cccc(Br)c2)nc2ccccc21 | 51* | -1 | 0 | 22 | 10 | 40 | 23 | 20 | 65* | 42 | 55*
Cc1ccc(/C=N/c2sc3c(c2C#N)CCC3)o1 | 93* | 5 | -14 | 90* | 16 | 91* | 5 | 84* | 94* | 36 | 52*
COc1cc(Nc2cc(C)nc3ncnn23)cc(OC)c1OC | -16 | -10 | 1 | -9 | 22 | 11 | nt | nt | nt | nt | nt
COc1ccc(C2=Nc3ccccc3OC2)cc1 | 71* | 4 | 0 | 35 | i | 56* | 98* | 99* | 102* | 95* | 90*
O=C(Nc1ccc2c(c1)CCC2)c1ccc(F)cc1 | 87* | -7 | 1 | 1 | 14 | 87* | 85* | 84* | 96* | 82* | 80*
COc1ccc(-c2nnc(-c3ccccc3O)o2)cc1 | 80* | 1 | 2 | 84* | -169 | 93* | 51* | 42 | 67* | 56* | 6
CCOc1ccc(N2C(N)=NC(N)=NC2(C)C)cc1 | -1 | -15 | 3 | -3 | 7 | -18 | nt | nt | nt | nt | nt
CNC(=O)C[C@H]1C(=O)N(CCc2ccccc2)C[C@@H]1CSC | nt | nt | 1 | nt | 12 | nt | nt | nt | nt | nt | nt
Cc1cc(SCC(=O)N2c3ccccc3NC(=O)CC2C)nc2ccccc12 (centres undefined) | nt | nt | -1 | nt | -11 | nt | nt | nt | nt | nt | nt
SMILES | SENP6 inh | Apaf1 inhib | SENP1 inh | SENP8 block-1 | SENP8 block-2 | SENP7 inh | SENP8 conf | SENP6 confirm | SENP7 confirm | Casp3 select | SENP luc ctr
CC1(C(=O)NS(=O)(=O)c2cccs2)CCN1C(=O)CCc1ccc(Cl)cc1Cl (centres undefined) | nt | nt | 3 | nt | 22 | nt | nt | nt | nt | nt | nt
CC(=O)c1cccc2c(O)c(C3=Nc4ccccc4C3=O)[nH]c12 | 54* | 14 | -10 | 59* | -1 | 13 | 48 | 60* | 43 | 46 | 19
O=C(NCc1ccc(Cl)nc1)c1ccc2nc([C@@H]3O[C@H](CO)[C@H](O)[C@H](O)[C@H]3O)[nH]c2c1 | nt | nt | -3 | nt | 22 | nt | nt | nt | nt | nt | nt
COc1ccc(OC)c(NC(=O)c2ccc3c(c2)OCO3)c1 | -12 | 2 | 1 | -7 | -4 | -14 | nt | nt | nt | nt | nt
CC(=O)c1sc(NC(=O)c2oc3ccc(F)cc3c2C)nc1C | 45 | -17 | -12 | 57* | -469 | 80* | 37 | 39 | 17 | 50* | 16
CCCCCCn1cc(CN2CC(N3CCN(CCN(C)C)CC3)CS2(=O)=O)nn1 (centres undefined) | nt | nt | -3 | nt | 11 | nt | nt | nt | nt | nt | nt
COc1ccc2nc(N3CCC(C)CC3)c(C#N)cc2c1 | 72* | 34 | -15 | 11 | -326 | -5 | 6 | 6 | 9 | 4 | 5
O=C1NCCO1 | 7 | -14 | -1 | -2 | 0 | -4 | nt | nt | nt | nt | nt

From PubChem BioAssay
